Measurements: PubChem BioAssay AID602146 (NMMLSC, 2011)

System: SCC-12F cells, EGF-induced EGFR degradation, Western blot
Assay: EGFR lysosomal turnover delay in cells – SCC-12F cells, Western blot, mechanism study for Ras-related GTPase inhibitor project (AID 602146)
Conditions: at 100 µM, stronger effect = higher value; for EGFR remaining fraction at 60 min: measured here: 60 min time point
In short: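 also added = EGF stimulation at 20 nM after compound pretreatment | times = 2 h pretreatment, 0–2 h EGF exposure | measured by = EGFR Western blot | read-out = EGFR fraction versus time zero, compared with DMSO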

SMILES | EGFR remaining fraction at 120 min | EGFR remaining fraction at 60 min
CC1(C)Cc2c(sc(NC(=S)NC(=O)c3ccc(F)cc3)c2C(=O)O)CO1 | 0.241 | 0.561
COc1cccc(C(=O)NC(=S)Nc2sc3c(c2C(=O)O)CC(C)(C)OC3)c1 | 1.24 | 0.651
CC1(C)Cc2c(sc(NC(=S)NC(=O)c3ccc(Br)cc3)c2C(=O)O)CO1 | 0.643 | 0.696
